Measured values: ChEMBL document CHEMBL5058577, “EUbOPEN Chemogenomics Library 2 (Multiplex)” (2022)

Tested on: U2OS
Experiment: Multiplex assay against U2OS
Assay type: toxicity, cell-based
Settings: human
Outline: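 Imaging took place on a CQ1 microscope at 37°C and 5% CO2 once compound had been added to live cells stained at seeding with Hoechst33342, BioTracker Green Microtubule Cytoskeleton Dye, MitoTracker Red and Annexin V Alexa Fluor 680. CellPathfinder machine-learning gating classed cells as Hoechst high-intensity objects or normal cells, classed normal cells as having healthy, pyknosed or fragmented nuclei, and classed pyknosed cells as mitotic or apoptotic. Tubulin, mitochondrial-mass and membrane-permeability phenotypes are per cents of the healthy-nucleus cells.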

[1] = 12 h, 1 µM, compound concentration 1 uM, replicate 1
[2] = 12 h, 1 µM, compound concentration 1 uM, replicate 2
[3] = 12 h, 10 µM, compound concentration 10 uM, replicate 1
[4] = 12 h, 10 µM, compound concentration 10 uM, replicate 2
[5] = 24 h, 1 µM, compound concentration 1 uM, replicate 1
[6] = 24 h, 1 µM, compound concentration 1 uM, replicate 2
[7] = 24 h, 10 µM, compound concentration 10 uM, replicate 1
[8] = 24 h, 10 µM, compound concentration 10 uM, replicate 2
[9] = 48 h, 1 µM, compound concentration 1 uM, replicate 1
[10] = 48 h, 1 µM, compound concentration 1 uM, replicate 2
[11] = 48 h, 10 µM, compound concentration 10 uM, replicate 1
[12] = 48 h, 10 µM, compound concentration 10 uM, replicate 2

## Cc1ccc(F)cc1C(=O)Nc1ccc(C(=O)N2Cc3cccn3Cc3ccccc32)c(Cl)c1 [LIXIVAPTAN]
[1]
  Population Apoptotic (%): 69%
  Population Fragmented Nuclei (%): 32%
  Population Healthy Nuclei (%): 55%
  Population Hoechst High Intensity Objects (%): 3%
  Population Membrane Permeable-Phenotype (%): 9%
  Population Mitochondria Different-Phenotype (%): 9%
  Population Mitotic Cells (%): 30%
  Population Normal (%): 96%
  Population Pyknosed Nuclei (%): 11%
  Population Tubulin-Different-Phenotype (%): 7%
  Total Cell Count: 230
[2]
  Population Apoptotic (%): 84%
  Population Fragmented Nuclei (%): 8%
  Population Healthy Nuclei (%): 82%
  Population Membrane Permeable-Phenotype (%): 14%
  Population Mitochondria Different-Phenotype (%): 10%
  Population Mitotic Cells (%): 15%
  Population Pyknosed Nuclei (%): 8%
  Population Tubulin-Different-Phenotype (%): 11%
  Total Cell Count: 150
[3]
  Population Apoptotic (%): 59%
  Population Fragmented Nuclei (%): 34%
  Population Healthy Nuclei (%): 49%
  Population Hoechst High Intensity Objects (%): 5%
  Population Membrane Permeable-Phenotype (%): 79%
  Population Mitochondria Different-Phenotype (%): 42%
  Population Mitotic Cells (%): 40%
  Population Normal (%): 94%
  Population Pyknosed Nuclei (%): 16%
  Population Tubulin-Different-Phenotype (%): 85%
  Total Cell Count: 203
[4]
  Population Apoptotic (%): 47%
  Population Fragmented Nuclei (%): 13%
  Population Healthy Nuclei (%): 69%
  Population Membrane Permeable-Phenotype (%): 63%
  Population Mitochondria Different-Phenotype (%): 55%
  Population Mitotic Cells (%): 52%
  Population Tubulin-Different-Phenotype (%): 77%
  Total Cell Count: 119
[5]
  Population Apoptotic (%): 86%
  Population Fragmented Nuclei (%): 26%
  Population Healthy Nuclei (%): 64%
  Population Hoechst High Intensity Objects (%): 1%
  Population Membrane Permeable-Phenotype (%): 9%
  Population Mitochondria Different-Phenotype (%): 9%
  Population Mitotic Cells (%): 13%
  Population Normal (%): 98%
  Population Pyknosed Nuclei (%): 8%
  Population Tubulin-Different-Phenotype (%): 4%
  Total Cell Count: 257
[6]
  Population Apoptotic (%): 57%
  Population Fragmented Nuclei (%): 14%
  Population Healthy Nuclei (%): 81%
  Population Hoechst High Intensity Objects (%): 4%
  Population Membrane Permeable-Phenotype (%): 11%
  Population Mitochondria Different-Phenotype (%): 13%
  Population Mitotic Cells (%): 42%
  Population Normal (%): 95%
  Population Pyknosed Nuclei (%): 4%
  Population Tubulin-Different-Phenotype (%): 7%
  Total Cell Count: 171
[7]
  Population Apoptotic (%): 59%
  Population Fragmented Nuclei (%): 30%
  Population Healthy Nuclei (%): 50%
  Population Hoechst High Intensity Objects (%): 4%
  Population Membrane Permeable-Phenotype (%): 65%
  Population Mitochondria Different-Phenotype (%): 63%
  Population Mitotic Cells (%): 40%
  Population Normal (%): 95%
  Population Pyknosed Nuclei (%): 18%
  Population Tubulin-Different-Phenotype (%): 75%
  Total Cell Count: 207
[8]
  Population Apoptotic (%): 66%
  Population Fragmented Nuclei (%): 14%
  Population Healthy Nuclei (%): 67%
  Population Membrane Permeable-Phenotype (%): 54%
  Population Mitochondria Different-Phenotype (%): 67%
  Population Mitotic Cells (%): 33%
  Population Tubulin-Different-Phenotype (%): 66%
  Total Cell Count: 119
[9]
  Population Apoptotic (%): 87%
  Population Fragmented Nuclei (%): 24%
  Population Healthy Nuclei (%): 64%
  Population Hoechst High Intensity Objects (%): 1%
  Population Membrane Permeable-Phenotype (%): 9%
  Population Mitochondria Different-Phenotype (%): 6%
  Population Mitotic Cells (%): 12%
  Population Normal (%): 98%
  Population Pyknosed Nuclei (%): 11%
  Population Tubulin-Different-Phenotype (%): 5%
  Total Cell Count: 378
[10]
  Population Apoptotic (%): 95%
  Population Fragmented Nuclei (%): 10%
  Population Healthy Nuclei (%): 79%
  Population Hoechst High Intensity Objects (%): 3%
  Population Membrane Permeable-Phenotype (%): 13%
  Population Mitochondria Different-Phenotype (%): 11%
  Population Mitotic Cells (%): 5%
  Population Normal (%): 96%
  Population Pyknosed Nuclei (%): 10%
  Total Cell Count: 206
[11]
  Population Apoptotic (%): 75%
  Population Fragmented Nuclei (%): 32%
  Population Healthy Nuclei (%): 37%
  Population Hoechst High Intensity Objects (%): 5%
  Population Membrane Permeable-Phenotype (%): 49%
  Population Mitochondria Different-Phenotype (%): 40%
  Population Mitotic Cells (%): 25%
  Population Normal (%): 94%
  Population Pyknosed Nuclei (%): 29%
  Population Tubulin-Different-Phenotype (%): 44%
  Total Cell Count: 232
[12]
  Population Apoptotic (%): 92%
  Population Fragmented Nuclei (%): 18%
  Population Healthy Nuclei (%): 58%
  Population Hoechst High Intensity Objects (%): 12%
  Population Membrane Permeable-Phenotype (%): 60%
  Population Mitochondria Different-Phenotype (%): 52%
  Population Mitotic Cells (%): 7%
  Population Normal (%): 87%
  Population Pyknosed Nuclei (%): 23%
  Population Tubulin-Different-Phenotype (%): 57%
  Total Cell Count: 137
